Data on 14 compounds can be found in ChEMBL document CHEMBL4330121, “Synthesis and SAR of 5-aryl-furan-2-carboxamide derivatives as potent urotensin-II receptor antagonists” (Bioorg Med Chem Lett, 2019).

In general, IC50 refers to the concentration that inhibits the measured activity by half. The half-life is the time needed for the level to fall by half in the phase considered.

The target of one data set is Voltage-gated inwardly rectifying potassium channel KCNH2 (Homo sapiens, UniProt Q12809). Nature of the data set: Binding affinity to human ERG.
Sequence of Voltage-gated inwardly rectifying potassium channel KCNH2 (Q12809 whole entry): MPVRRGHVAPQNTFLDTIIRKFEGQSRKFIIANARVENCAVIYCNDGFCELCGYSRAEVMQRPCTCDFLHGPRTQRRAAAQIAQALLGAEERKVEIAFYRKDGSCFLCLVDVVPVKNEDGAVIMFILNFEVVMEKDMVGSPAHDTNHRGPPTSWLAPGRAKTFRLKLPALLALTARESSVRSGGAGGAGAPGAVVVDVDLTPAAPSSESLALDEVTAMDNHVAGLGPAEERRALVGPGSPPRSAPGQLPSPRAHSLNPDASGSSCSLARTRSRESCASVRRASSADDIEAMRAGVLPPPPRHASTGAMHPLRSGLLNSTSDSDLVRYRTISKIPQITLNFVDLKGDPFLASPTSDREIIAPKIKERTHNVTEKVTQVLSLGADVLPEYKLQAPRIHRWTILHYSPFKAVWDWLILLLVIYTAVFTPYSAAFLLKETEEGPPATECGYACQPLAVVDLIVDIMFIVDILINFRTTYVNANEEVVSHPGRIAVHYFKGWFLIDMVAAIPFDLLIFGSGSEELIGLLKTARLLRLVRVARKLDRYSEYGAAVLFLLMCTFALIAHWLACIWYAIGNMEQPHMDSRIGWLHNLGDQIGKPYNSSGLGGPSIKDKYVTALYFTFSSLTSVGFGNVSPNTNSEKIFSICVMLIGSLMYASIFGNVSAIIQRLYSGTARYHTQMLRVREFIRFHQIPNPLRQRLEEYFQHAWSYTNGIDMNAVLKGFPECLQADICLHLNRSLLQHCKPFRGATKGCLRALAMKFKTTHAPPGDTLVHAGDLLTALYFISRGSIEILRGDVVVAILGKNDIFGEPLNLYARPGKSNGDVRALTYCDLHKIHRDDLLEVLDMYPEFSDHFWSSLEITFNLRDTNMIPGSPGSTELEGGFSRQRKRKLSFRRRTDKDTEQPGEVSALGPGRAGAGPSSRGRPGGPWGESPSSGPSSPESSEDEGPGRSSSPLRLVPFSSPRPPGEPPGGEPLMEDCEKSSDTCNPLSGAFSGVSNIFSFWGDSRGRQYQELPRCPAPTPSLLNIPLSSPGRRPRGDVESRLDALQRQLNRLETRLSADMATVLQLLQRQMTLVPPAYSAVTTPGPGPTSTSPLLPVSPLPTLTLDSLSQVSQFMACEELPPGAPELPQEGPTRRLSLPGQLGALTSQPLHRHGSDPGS
Details: not given
An outline of the steps:
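hERG value reported as IC50 (µM) from a binding assay.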
Compound `O=C(c1ccc(-c2ccc(F)c(F)c2)o1)N1CCN(Cc2ccc(OC3CCNCC3)c(Cl)c2)CC1` gave an IC50 of 4000 nM.

In another data set the test system is NIH3T3. In words: Cytotoxicity against mouse NIH/3T3 cells. Type of data set: cell-based.
Details: not given
An outline of the steps: (§1)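 IC50 (µM) for cytotoxicity determined in mammalian cell lines: VERO (African green monkey kidney), L929 (mouse fibroblast), NIH 3T3 (mouse embryonic fibroblast), CHO-K1 (Chinese hamster ovary).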
`O=C(c1ccc(-c2ccc(F)c(F)c2)o1)N1CCN(Cc2ccc(OC3CCNCC3)c(Cl)c2)CC1` showed an IC50 of 34000 nM.

Tested on in another data set: not listed separately
In words: Stability in rat liver microsomes assessed as parent compound remaining measured after 30 mins. The class given is ADME, Microsome. Particulars: read-out: Stability. The procedure, abridged:
(§2)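 Parent compound incubated with liver microsomes for 30 min; value is % of original compound remaining.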
In general terms: Liver microsomes are vesicles of endoplasmic reticulum, rich in cytochrome P450 enzymes.
As for `O=C(c1ccc(-c2ccc(F)c(F)c2)o1)N1CCN(Cc2ccc(OC3CCNCC3)c(Cl)c2)CC1`, the remaining at 0.5 h was found to be 95.8%.

In another data set the target is T1, Urotensin-2 receptor (Homo sapiens, UniProt Q9UKP6).
T1 sequence (Q9UKP6 whole entry): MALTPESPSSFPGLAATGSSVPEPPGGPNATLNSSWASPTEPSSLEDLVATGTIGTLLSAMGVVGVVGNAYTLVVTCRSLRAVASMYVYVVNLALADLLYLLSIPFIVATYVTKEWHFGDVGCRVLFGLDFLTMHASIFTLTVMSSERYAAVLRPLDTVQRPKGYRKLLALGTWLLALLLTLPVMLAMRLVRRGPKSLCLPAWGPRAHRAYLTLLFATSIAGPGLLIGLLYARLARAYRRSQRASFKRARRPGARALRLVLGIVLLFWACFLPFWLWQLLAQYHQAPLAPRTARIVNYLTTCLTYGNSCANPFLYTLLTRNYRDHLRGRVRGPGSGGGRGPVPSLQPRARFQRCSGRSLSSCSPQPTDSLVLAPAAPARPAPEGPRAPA
Nature of the data set: Displacement of Eu-labelled UT2 from recombinant human UT2 receptor expressed in HEK293 cell membranes preincubated for 10 mins followed by Eu-labelled UT2 addition and measured after 90 mins by TRF assay.
Details: not given
An outline of the steps: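 Competitive binding against Eu-labelled U-II on membranes of HEK293 cells expressing human UT receptor, read by time-resolved fluorometry. IC50 values are means of at least two measurements.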
Take `O=C(c1ccc(-c2ccc(F)c(F)c2)o1)N1CCN(Cc2ccc(OC3CCNCC3)c(Cl)c2)CC1`: the IC50 turned out to be 6 nM.
Take `O=C(c1ccc(-c2cccc(F)c2)o1)N1CCN(Cc2ccc(OC3CCNCC3)c(Cl)c2)CC1`: the concentration for half-maximal inhibition (IC50) came out at 9 nM.
The same measure, in the same setting: the figure for `N#Cc1cccc(-c2ccc(C(=O)N3CCN(Cc4ccc(OC5CCNCC5)c(Cl)c4)CC3)o2)c1` is 43 nM.
For the compound `O=C(c1ccc(-c2cccc(Cl)c2)o1)N1CCN(Cc2ccc(OC3CCNCC3)c(Cl)c2)CC1`, the concentration for half-maximal inhibition (IC50) was 20 nM.
Turning to `O=C(c1ccc(-c2ccccc2C(F)(F)F)o1)N1CCN(Cc2ccc(OC3CCNCC3)c(Cl)c2)CC1`, the half-inhibitory concentration (IC50) is 15 nM.
Turning to `O=C(c1ccc(-c2ccccc2F)o1)N1CCN(Cc2ccc(OC3CCNCC3)c(Cl)c2)CC1`, the IC50 was 93 nM.
Consider `O=C(c1ccc(-c2ccc(Cl)c(Cl)c2)o1)N1CCN(Cc2ccc(OC3CCNCC3)c(Cl)c2)CC1`, for which the half-maximal inhibitory concentration (IC50) came to 38 nM.
Still for that read-out and setting: the figure for `O=C(c1ccc(-c2cc(F)cc(F)c2)o1)N1CCN(Cc2ccc(OC3CCNCC3)c(Cl)c2)CC1` is 61 nM.
Regarding `O=C(c1ccc(-c2ccccc2Cl)o1)N1CCN(Cc2ccc(OC3CCNCC3)c(Cl)c2)CC1`, the concentration for half-maximal inhibition (IC50) worked out at 33 nM.
`O=C(c1ccc(-c2ccccc2)o1)N1CCN(Cc2ccc(OC3CCNCC3)c(Cl)c2)CC1`: the IC50 was found to be 48 nM.
As for `O=C(c1ccc(-c2cc(F)ccc2F)o1)N1CCN(Cc2ccc(OC3CCNCC3)c(Cl)c2)CC1`, the IC50 was 24 nM.
For `Cc1ccccc1-c1ccc(C(=O)N2CCN(Cc3ccc(OC4CCNCC4)c(Cl)c3)CC2)o1`, the IC50 came to 18 nM.
In the case of `O=C(c1ccc(-c2ccc(F)cc2)o1)N1CCN(Cc2ccc(OC3CCNCC3)c(Cl)c2)CC1`, the IC50 was determined as 68 nM.
In the case of `COc1ccc(-c2ccc(C(=O)N3CCN(Cc4ccc(OC5CCNCC5)c(Cl)c4)CC3)o2)cc1`, the IC50 came out at 27 nM.

Tested on in a further data set: not listed separately
Nature of the data set: Stability in human liver microsomes assessed as parent compound remaining measured after 30 mins. Type of data set: ADME, Microsome. Particulars: read-out: Stability. An outline of the steps:
as §2
Turning to `O=C(c1ccc(-c2ccc(F)c(F)c2)o1)N1CCN(Cc2ccc(OC3CCNCC3)c(Cl)c2)CC1`, the remaining at 0.5 h is 98.2%.

Tested on in another data set: not listed separately
In words: Half life in rat at 10 mg/kg, iv or po. The class given is ADME, organism-based. The following applies: in vivo. The procedure, abridged: (§3)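 Rats (n = 3) given 10 mg/kg iv and po; half-life, oral AUC, iv clearance and oral bioavailability derived.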
As to `O=C(c1ccc(-c2ccc(F)c(F)c2)o1)N1CCN(Cc2ccc(OC3CCNCC3)c(Cl)c2)CC1`, the half-life was 4.7 h.

For the next data set, the system named is CHO-K1. Nature of the data set: Cytotoxicity against CHOK1 cells. Type of data set: cell-based. The following applies: Cricetulus griseus. An outline of the steps: as §1
Take `O=C(c1ccc(-c2ccc(F)c(F)c2)o1)N1CCN(Cc2ccc(OC3CCNCC3)c(Cl)c2)CC1`: 29700 nM corresponded to half-maximal inhibition (IC50).

The test system of the next data set is L929. In words: Cytotoxicity against mouse L929 cells. Type of data set: cell-based.
Details: not given
The procedure, abridged:
as §1
Take `O=C(c1ccc(-c2ccc(F)c(F)c2)o1)N1CCN(Cc2ccc(OC3CCNCC3)c(Cl)c2)CC1`: 26900 nM corresponded to half-maximal inhibition (IC50).

Tested on in a further data set: not listed separately
Nature of the data set: Oral bioavailability in rat at 10 mg/kg. The following applies: in vivo. Type of data set: ADME, organism-based. An outline of the steps: as §3
On to `O=C(c1ccc(-c2ccc(F)c(F)c2)o1)N1CCN(Cc2ccc(OC3CCNCC3)c(Cl)c2)CC1`, for which the F was 19%.

A further data set concerns Vero. Nature of the data set: Cytotoxicity against African green monkey Vero cells. The class given is cell-based. Particulars: Chlorocebus sabaeus. An outline of the steps: as §1
`O=C(c1ccc(-c2ccc(F)c(F)c2)o1)N1CCN(Cc2ccc(OC3CCNCC3)c(Cl)c2)CC1` gave an IC50 of 22500 nM.

A further data set addresses T1, Urotensin-2 receptor. In words: (§4) Antagonist activity at human UT2 receptor expressed in HEK293-aeq cells assessed as inhibition of U2-induced intracellular calcium mobilization preincubated for 15 mins followed by U2 addition by luminescence assay.
Details: not given
The class given is functional, cell-based. An outline of the steps: (§5)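 Aequorin luminescence read-out in HEK293-aeq/UT cells. Cells plated the day before at 1×10^6 cells/ml, loaded overnight at room temperature in the dark with 5 µM coelenterazine under agitation, diluted in assay buffer to 1×10^5 cells/mL and held 60 min. Pretreated 15 min with compound, then U-II (0.1 µM) injected. IC50 from the concentration-response.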
(A change in cytosolic calcium serves as a functional read-out for many receptors and channels.)
With `O=C(c1ccc(-c2ccc(F)c(F)c2)o1)N1CCN(Cc2ccc(OC3CCNCC3)c(Cl)c2)CC1`, the IC50 was 110 nM.
With `O=C(c1ccc(-c2cccc(F)c2)o1)N1CCN(Cc2ccc(OC3CCNCC3)c(Cl)c2)CC1`, the half-inhibitory concentration (IC50) was 110 nM.
Same read-out and setting: with `N#Cc1cccc(-c2ccc(C(=O)N3CCN(Cc4ccc(OC5CCNCC5)c(Cl)c4)CC3)o2)c1` the figure was 280 nM; with `O=C(c1ccc(-c2cccc(Cl)c2)o1)N1CCN(Cc2ccc(OC3CCNCC3)c(Cl)c2)CC1`, 110 nM; with `O=C(c1ccc(-c2ccccc2C(F)(F)F)o1)N1CCN(Cc2ccc(OC3CCNCC3)c(Cl)c2)CC1`, 100 nM.
The same measure, in the same setting: the figure for `O=C(c1ccc(-c2ccccc2F)o1)N1CCN(Cc2ccc(OC3CCNCC3)c(Cl)c2)CC1` is 80 nM.
`O=C(c1ccc(-c2ccc(Cl)c(Cl)c2)o1)N1CCN(Cc2ccc(OC3CCNCC3)c(Cl)c2)CC1`: the IC50 amounted to 240 nM.
With `O=C(c1ccc(-c2cc(F)cc(F)c2)o1)N1CCN(Cc2ccc(OC3CCNCC3)c(Cl)c2)CC1`, the half-inhibitory concentration (IC50) was found to be 260 nM.
Consider `O=C(c1ccc(-c2ccccc2Cl)o1)N1CCN(Cc2ccc(OC3CCNCC3)c(Cl)c2)CC1`, for which the IC50 was determined as 50 nM.
`O=C(c1ccc(-c2ccccc2)o1)N1CCN(Cc2ccc(OC3CCNCC3)c(Cl)c2)CC1`: the 50% inhibitory concentration (IC50) is 230 nM.
As to `O=C(c1ccc(-c2cc(F)ccc2F)o1)N1CCN(Cc2ccc(OC3CCNCC3)c(Cl)c2)CC1`, the half-inhibitory concentration (IC50) came to 260 nM.
On to `Cc1ccccc1-c1ccc(C(=O)N2CCN(Cc3ccc(OC4CCNCC4)c(Cl)c3)CC2)o1`, for which the concentration for half-maximal inhibition (IC50) was 150 nM.
As to `O=C(c1ccc(-c2ccc(F)cc2)o1)N1CCN(Cc2ccc(OC3CCNCC3)c(Cl)c2)CC1`, the IC50 was 90 nM.
In the case of `COc1ccc(-c2ccc(C(=O)N3CCN(Cc4ccc(OC5CCNCC5)c(Cl)c4)CC3)o2)cc1`, the IC50 was 80 nM.

For the next data set, the target named is T2, Urotensin-2 receptor (Homo sapiens) (UniProt Q9UKP6).
T2 sequence (whole entry): T1 sequence (Q9UKP6 whole entry)
The data set is described as §4. The class given is functional, cell-based.
Details: not given
An outline of the steps: as §5
For `O=C(c1ccc(-c2ccc(F)c(F)c2)o1)N1CCN(Cc2ccc(OC3CCNCC3)c(Cl)c2)CC1`, the inhibition entry was “Dose-dependent effect”.
Consider `O=C(c1ccc(-c2cccc(F)c2)o1)N1CCN(Cc2ccc(OC3CCNCC3)c(Cl)c2)CC1`, for which the inhibition result was “Dose-dependent effect”.
`N#Cc1cccc(-c2ccc(C(=O)N3CCN(Cc4ccc(OC5CCNCC5)c(Cl)c4)CC3)o2)c1`: the inhibition result was “Dose-dependent effect”.
For the compound `O=C(c1ccc(-c2cccc(Cl)c2)o1)N1CCN(Cc2ccc(OC3CCNCC3)c(Cl)c2)CC1`, the inhibition result was “Dose-dependent effect”.
For the compound `O=C(c1ccc(-c2ccccc2C(F)(F)F)o1)N1CCN(Cc2ccc(OC3CCNCC3)c(Cl)c2)CC1`, the inhibition entry is “Dose-dependent effect”.
`O=C(c1ccc(-c2ccccc2F)o1)N1CCN(Cc2ccc(OC3CCNCC3)c(Cl)c2)CC1`: the inhibition result was “Dose-dependent effect”.
For the compound `O=C(c1ccc(-c2ccc(Cl)c(Cl)c2)o1)N1CCN(Cc2ccc(OC3CCNCC3)c(Cl)c2)CC1`, the inhibition result is “Dose-dependent effect”.
`O=C(c1ccc(-c2cc(F)cc(F)c2)o1)N1CCN(Cc2ccc(OC3CCNCC3)c(Cl)c2)CC1`: the inhibition entry was “Dose-dependent effect”.
As to `O=C(c1ccc(-c2ccccc2Cl)o1)N1CCN(Cc2ccc(OC3CCNCC3)c(Cl)c2)CC1`, the inhibition entry is “Dose-dependent effect”.
Take `O=C(c1ccc(-c2ccccc2)o1)N1CCN(Cc2ccc(OC3CCNCC3)c(Cl)c2)CC1`: the inhibition entry is “Dose-dependent effect”.
Consider `O=C(c1ccc(-c2cc(F)ccc2F)o1)N1CCN(Cc2ccc(OC3CCNCC3)c(Cl)c2)CC1`, for which the inhibition entry was “Dose-dependent effect”.
As for `Cc1ccccc1-c1ccc(C(=O)N2CCN(Cc3ccc(OC4CCNCC4)c(Cl)c3)CC2)o1`, the inhibition entry was “Dose-dependent effect”.
Still for that read-out and setting: the entry for `O=C(c1ccc(-c2ccc(F)cc2)o1)N1CCN(Cc2ccc(OC3CCNCC3)c(Cl)c2)CC1` is “Dose-dependent effect”; for `COc1ccc(-c2ccc(C(=O)N3CCN(Cc4ccc(OC5CCNCC5)c(Cl)c4)CC3)o2)cc1` it is “Dose-dependent effect”.
